Measurements: ChEMBL document CHEMBL4028876, “Discovery of a Novel Piperidine-Based Inhibitor of Cholesteryl Ester Transfer Protein (CETP) That Retains Activity in Hypertriglyceridemic Plasma” (J Med Chem, 2017)
Calls of active or inactive are those of the source. The calls are words filed in the database; no cut-off is given here.

Experiments:
[1] = Selectivity for inhibition of CYP2D6 (unknown origin) to IC50 for inhibition of CETP in human plasma
Serum [2] = assay: Drug uptake in triglyceride rich lipoprotein fraction of human serum from human donors with normal triglyceride levels (<150 mg/dL) by LC-MS/MS method; type: ADME, cell-free
Method in brief: (§1)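 Pooled unfasted human serum (mean TG 122, 347 or 958 mg/dL) spiked with inhibitor to 500 ng/mL, 37 °C, 1 h. NaBr density-gradient ultracentrifugation, 18.5 h at 15 °C. Acetonitrile precipitation, glyburide internal standard, LC-MS/MS in duplicate. Result given as % of total across pools.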

Serum [3] = assay: Drug uptake in HDL fraction of human serum from human donors with triglyceride levels ( 300-500 and >750 mg/dL) by LC-MS/MS method; type: ADME, cell-free; method in brief: as §1
Serum [4] = assay: Drug uptake in LDL fraction of human serum from human donors with triglyceride levels ( 300-500 and >750 mg/dL) by LC-MS/MS method; type: ADME, cell-free; method in brief: as §1
[5] = AUC (infinity) in Sprague-Dawley rat at 1 mg/kg, iv or 3 mg/kg, po by LC-ESI-MS/MS analysis; type: ADME, organism-based; details: in vivo
Method in brief: (§2)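 Conscious 7-week-old male Sprague-Dawley rats on standard diet with free water. Dosing is 1 mg/kg iv bolus in N-methylpyrrolidin-2-one/PEG 200, or 3 mg/kg oral suspension in 0.5% aqueous methylcellulose. Blood is sampled at various time points after administration.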

Syrian golden hamster [6] = assay: Increase in HDL cholesterol level in Syrian hamster plasma at 0.3 and 10 mg/kg, po dosed once daily for 2 weeks and measured 24 hrs post last dose by HPLC size exclusion chromatography method relative to control; type: functional, organism-based; details: Mesocricetus auratus
Method in brief: (§3)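 Chow-fed hamsters gavaged once daily in the morning for 2 weeks (0.3, 1, 3, 10 mg/kg; vehicle 10 mL/kg). Blood is drawn from the abdominal vein under isoflurane 24 h post last dose, after a 16 h fast. Lipoprotein cholesterol is measured by Superose 6 HPLC with online enzymatic detection at 580 nm, standardized to control plasma. Mean ± SEM, n=6, Dunnett test.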

Cytochrome P450 3A4 [7] = molecular target: T1, Cytochrome P450 3A4 (Homo sapiens, UniProt P08684); assay: Inhibition of CYP3A4 (unknown origin) in the presence of testosterone; type: ADME
Rattus norvegicus [8] = assay: Toxicity in cannulated Sprague-Dawley rat assessed as increase in mean arterial pressure at 5 mg/kg, iv by blood pressure transducer based method; type: organism-based; details: in vivo
Serum [9] = assay: Drug uptake in lipoprotein deficient serum fraction of human serum from human donors with triglyceride levels ( 300-500 and >750 mg/dL) by LC-MS/MS method; type: ADME, cell-free; method in brief: as §1
NCI-H295R = assay: Toxicty in human NCI-H295R cells assessed as increase in aldosterone levels at 0.1 to 10000 nM after 24 hrs by scintillation proximity assay; type: toxicity, cell-based; details: 10 µM
Rattus norvegicus [10] = assay: Toxicity in cannulated Sprague-Dawley rat assessed as increase in plasma aldosterone levels at 5 mg/kg, iv by radioimmunoassay; type: organism-based; details: in vivo
[11] = Volume of distribution in Sprague-Dawley rat at 1 mg/kg, iv or 3 mg/kg, po by LC-ESI-MS/MS analysis; type: ADME, organism-based; details: in vivo; method in brief: as §2
[12] = Half life in Sprague-Dawley rat at 1 mg/kg, iv or 3 mg/kg, po by LC-ESI-MS/MS analysis; type: ADME, organism-based; details: in vivo; method in brief: as §2
Cytochrome P450 2C9 = Cytochrome P450 2C9 (Homo sapiens, UniProt P11712); assay: Inhibition of CYP2C9 (unknown origin); type: ADME
[13] = 1-Octanol-phosphate buffered saline partition coefficient, log D of compound at […] by tandem mass spectrometry method; type: physicochemical
[14] = Clearance in Sprague-Dawley rat plasma at 1 mg/kg, iv or 3 mg/kg, po by LC-ESI-MS/MS analysis; type: ADME, organism-based; method in brief: as §2
Syrian golden hamster [15] = assay: Inhibition of CETP in Syrian hamster blood at 0.3 to 10 mg/kg, po dosed once daily for 2 weeks and measured 24 hrs post last dose; type: functional, organism-based; details: Mesocricetus auratus
Hamster [16] = assay: Increase in HDL cholesterol levels in hamster plasma by HPLC size exclusion chromatography method relative to control; type: functional; details: Cricetinae; method in brief: as §3
Serum [17] = assay: Drug uptake in HDL fraction of human serum from human donors with normal triglyceride levels (<150 mg/dL) by LC-MS/MS method; type: ADME, cell-free; method in brief: as §1
Cytochrome P450 3A4 [18] = molecular target: T1, Cytochrome P450 3A4; assay: Inhibition of CYP3A4 (unknown origin) in the presence of midozolam; type: ADME
[19] = Drug uptake in Syrian hamster plasma at 10 mg/kg, po dosed once daily for 14 days measured 24 hrs post last dose by LC-MS/MS method; type: ADME, organism-based, Mesocricetus auratus; details: in vivo
Method in brief: (§4)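 Chow-fed hamsters dosed orally once daily for 14 days. Blood and ~100 mg adipose, adrenal and liver samples are taken 24 h after the final dose. Tissues are flash-frozen and stored at −80 °C. Total drug concentrations are measured by LC-MS/MS. Mean ± SEM, seven animals per group.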

[20] = Selectivity for inhibition of CYP3A4 (unknown origin) to IC50 for inhibition of CETP in human plasma
Cytochrome P450 2D6 = Cytochrome P450 2D6 (Homo sapiens, UniProt P10635); assay: Inhibition of CYP2D6 (unknown origin); type: ADME
[21] = Drug uptake in Syrian hamster adipose tissue at 10 mg/kg, po dosed once daily for 14 days measured 24 hrs post last dose by LC-MS/MS method; type: ADME, organism-based, Mesocricetus auratus; details: in vivo; method in brief: as §4
[22] = Oral bioavailability in Sprague-Dawley rat at 3 mg/kg by LC-ESI-MS/MS analysis; type: ADME, organism-based; details: in vivo; method in brief: as §2
Hamster [23] = assay: Ex vivo inhibition of CETP activity in hamster hypertriglyceridemia model treated with 100 mg/kg, iv Triton WR-1339 dosed 5 hrs post compound dose measured every 15 mins for 120 mins by fluorescence method; type: functional, organism-based; details: Cricetinae
Method in brief: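 Chow-fed hamsters given a single gavage dose of compound or vehicle. Triton WR-1339 (100 mg/kg) or saline is given iv 5 h later, and plasma is taken 3 h after that. Plasma (final 80%) is mixed with fluorescent donor in 50 mM Tris-HCl pH 7.4, 150 mM NaCl, 2 mM EDTA. Ex/em 485/535 nm, read every 15 min for 120 min at 37 °C. Activity is the 30–90 min slope. Five animals per group.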

Plasma = assay: Protein binding in human plasma using [14C]-labeled compound after 3 hrs by scintillation counting based ultracentrifugation method; type: ADME, cell-free
Method in brief: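 Human plasma spiked with [14C]-labelled compound at 50−10000 ng/mL, then ultracentrifuged 3 h at 37 °C at 306000g. Supernatant radioactivity is counted by scintillation. Bound fraction = (total − supernatant)/total.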

Syrian golden hamster [24] = assay: Reduction in LDL cholesterol level in Syrian hamster plasma at 0.3 and 10 mg/kg, po dosed once daily for 2 weeks and measured 24 hrs post last dose by HPLC size exclusion chromatography method; type: functional, organism-based; details: Mesocricetus auratus; method in brief: as §3
[25] = Drug uptake in Syrian hamster adrenal tissue at 10 mg/kg, po dosed once daily for 14 days measured 24 hrs post last dose by LC-MS/MS method; type: ADME, organism-based, Mesocricetus auratus, Adrenal gland; details: in vivo; method in brief: as §4
[26] = molecular target: T2, Cholesteryl ester transfer protein (Homo sapiens) (UniProt P11597); assay: Inhibition of CETP activity in human serum at upto 1200 mg/dl serum triglyceride concentration by LC-MS/MS method; details: in the assay text read “fluorescence method” for “LC-MS/MS method”
T2 sequence (whole entry): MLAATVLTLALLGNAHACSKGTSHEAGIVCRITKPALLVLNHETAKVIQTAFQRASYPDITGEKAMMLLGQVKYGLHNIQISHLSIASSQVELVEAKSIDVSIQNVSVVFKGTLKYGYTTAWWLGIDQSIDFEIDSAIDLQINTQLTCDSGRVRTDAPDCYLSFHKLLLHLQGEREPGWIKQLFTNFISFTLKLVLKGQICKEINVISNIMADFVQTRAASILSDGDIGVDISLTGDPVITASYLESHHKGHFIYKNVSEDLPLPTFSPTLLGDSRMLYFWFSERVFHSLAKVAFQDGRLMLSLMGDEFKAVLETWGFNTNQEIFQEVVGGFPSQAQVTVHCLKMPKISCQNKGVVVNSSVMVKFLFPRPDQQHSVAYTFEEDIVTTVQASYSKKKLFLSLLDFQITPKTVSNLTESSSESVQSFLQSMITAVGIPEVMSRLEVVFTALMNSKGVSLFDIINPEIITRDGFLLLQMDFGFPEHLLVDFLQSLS
Method in brief: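 Three human serum pools of differing triglyceride level. IC50 values are the mean of two replicates per pool.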

Serum [27] = assay: Drug uptake in lipoprotein deficient serum fraction of human serum from human donors with normal triglyceride levels (<150 mg/dL) by LC-MS/MS method; type: ADME, cell-free; method in brief: as §1
Serum [28] = assay: Drug uptake in LDL fraction of human serum from human donors with normal triglyceride levels (<150 mg/dL) by LC-MS/MS method; type: ADME, cell-free; method in brief: as §1
Serum [29] = assay: Drug uptake in triglyceride rich lipoprotein fraction of human serum from human donors with triglyceride levels ( 300-500 and >750 mg/dL) by LC-MS/MS method; type: ADME, cell-free; method in brief: as §1
[30] = Selectivity for inhibition of CYP2C9 (unknown origin) to IC50 for inhibition of CETP in human plasma
Syrian golden hamster [31] = assay: Reduction in LDL cholesterol level in Syrian hamster plasma at 0.3 and 10 mg/kg, po dosed once daily for 2 weeks and measured 24 hrs post last dose by HPLC size exclusion chromatography method relative to control; type: functional, organism-based; details: Mesocricetus auratus; method in brief: as §3
Syrian golden hamster [32] = assay: Inhibition of CETP in Syrian hamster blood at 3 and 10 mg/kg, po dosed once daily for 2 weeks and measured 24 hrs post last dose; type: functional, organism-based; details: Mesocricetus auratus

T1 sequence (P08684 whole entry): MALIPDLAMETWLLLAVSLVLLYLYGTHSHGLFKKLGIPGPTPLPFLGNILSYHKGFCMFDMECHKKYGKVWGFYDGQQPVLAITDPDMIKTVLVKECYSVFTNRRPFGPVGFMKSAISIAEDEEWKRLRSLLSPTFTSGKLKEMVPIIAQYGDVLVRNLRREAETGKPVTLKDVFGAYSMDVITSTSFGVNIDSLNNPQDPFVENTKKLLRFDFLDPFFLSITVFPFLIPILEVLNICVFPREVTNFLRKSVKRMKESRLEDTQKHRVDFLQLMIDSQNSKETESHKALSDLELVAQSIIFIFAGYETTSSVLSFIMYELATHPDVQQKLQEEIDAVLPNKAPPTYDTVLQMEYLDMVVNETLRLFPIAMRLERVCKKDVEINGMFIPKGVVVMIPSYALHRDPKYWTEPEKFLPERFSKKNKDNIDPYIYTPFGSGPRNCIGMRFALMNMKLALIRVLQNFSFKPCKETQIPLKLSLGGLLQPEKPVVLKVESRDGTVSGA
Sequence of Cytochrome P450 2C9 (P11712 whole entry): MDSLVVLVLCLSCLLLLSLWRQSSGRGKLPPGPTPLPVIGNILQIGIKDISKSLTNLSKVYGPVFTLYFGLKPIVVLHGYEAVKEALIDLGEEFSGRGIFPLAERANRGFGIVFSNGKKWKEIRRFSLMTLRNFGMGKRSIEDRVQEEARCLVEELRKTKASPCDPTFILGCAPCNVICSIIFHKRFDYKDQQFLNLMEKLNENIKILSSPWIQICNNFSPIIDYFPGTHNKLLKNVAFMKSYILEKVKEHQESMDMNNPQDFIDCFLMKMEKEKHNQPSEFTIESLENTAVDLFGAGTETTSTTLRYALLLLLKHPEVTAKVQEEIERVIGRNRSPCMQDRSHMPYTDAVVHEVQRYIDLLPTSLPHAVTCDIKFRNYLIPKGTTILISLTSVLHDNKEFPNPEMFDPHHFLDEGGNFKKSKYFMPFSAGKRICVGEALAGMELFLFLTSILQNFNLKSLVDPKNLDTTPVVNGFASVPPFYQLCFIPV
Sequence of Cytochrome P450 2D6 (P10635 whole entry): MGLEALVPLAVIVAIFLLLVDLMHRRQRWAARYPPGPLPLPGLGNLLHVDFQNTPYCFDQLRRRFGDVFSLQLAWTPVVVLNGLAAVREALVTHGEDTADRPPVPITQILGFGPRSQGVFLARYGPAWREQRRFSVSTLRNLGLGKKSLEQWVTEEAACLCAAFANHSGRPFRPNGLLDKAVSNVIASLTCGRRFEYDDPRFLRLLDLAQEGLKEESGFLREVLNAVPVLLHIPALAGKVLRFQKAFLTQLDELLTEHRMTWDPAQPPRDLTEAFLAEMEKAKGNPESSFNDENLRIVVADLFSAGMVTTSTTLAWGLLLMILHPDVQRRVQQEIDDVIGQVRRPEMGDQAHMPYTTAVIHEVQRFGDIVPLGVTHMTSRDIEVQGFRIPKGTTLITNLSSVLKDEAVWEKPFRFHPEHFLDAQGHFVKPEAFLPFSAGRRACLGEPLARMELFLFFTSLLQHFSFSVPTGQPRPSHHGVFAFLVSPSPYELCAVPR

Row | SMILES | Drug uptake (Serum [2]) | Activity (Syrian golden hamster [6]) | Activity (NCI-H295R) | logD [13] | Activity (Hamster [16]) | Drug uptake (Serum [17]) | Drug uptake [19] | Drug uptake [21] | inhibition (Hamster [23]) | Activity (Syrian golden hamster [24]) | Drug uptake [25] | inhibition [26] | Drug uptake (Serum [27]) | Drug uptake (Serum [28]) | Drug uptake (Serum [29]) | Activity (Syrian golden hamster [31]) | other results
1 | CC[C@@H]1C[C@H](N(Cc2cc(C(F)(F)F)cc(C(F)(F)F)c2)c2ncc(-c3cnn(C)c3)cn2)C[C@H](CC)N1C(=O)O[C@H]1CC[C@H](C(=O)O)CC1 | Active | Dose-dependent effect | Non-Toxic | 5.2 | Dose-dependent effect | Active | Active | Not Active | Active | Dose-dependent effect | Not Active | Active | Active | Active | Active | Active | Selectivity ratio [1]: >170; Drug uptake (Serum [3]): Active; Drug uptake (Serum [4]): Active; AUC(0-inf) [5]: 27.2 µM·h; IC50 (Cytochrome P450 3A4 [7]): > 50 µM; Activity (Rattus norvegicus [8]): Non-Toxic; Drug uptake (Serum [9]): Active; Activity (Rattus norvegicus [10]): Non-Toxic; Vd [11]: 0.57 L/kg; half-life [12]: 5.8 h; IC50 (Cytochrome P450 2C9): 19 µM; clearance [14]: 1.5 mL/min/kg; inhibition (Syrian golden hamster [15]): Active; IC50 (Cytochrome P450 3A4 [18]): 10.6 µM; Selectivity ratio [20]: >170; IC50 (Cytochrome P450 2D6): 31 µM; bioavailability [22]: 43%; PPB (Plasma): 99.4%; Selectivity ratio [30]: >170
2 | COc1cc(F)c(C(C)C)cc1-c1ccc(C(F)(F)F)cc1CN1C(=O)O[C@H](c2cc(C(F)(F)F)cc(C(F)(F)F)c2)[C@@H]1C [ANACETRAPIB] | Active | Dose-dependent effect | Non-Toxic | > 5.9 | Dose-dependent effect | Active | Not Active | Active | inactive | Dose-dependent effect | Active | inactive | Active | Active | Active | Active | inhibition (Syrian golden hamster [32]): Active
